thrombin 1536 – human alpha-thrombin inhibitors, primary screen, counter-screen for coagulation protease inhibitor project, biochemical, 1536-well, fluorogenic AMC substrate; Prothrombin (Homo sapiens), P00734; hit rate 0.26% among 220,000; Boc-VPR-AMC fluorogenic substrate cleavage; inhibition, % at 5 µM;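 active = inhibition at or above 40%; inactive = inhibition below 40%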;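 also: 0% = enzyme with no compound and 100% = wells without enzyme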
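System: human alpha-thrombin protein; Compound dosing: one concentration per compound, 5 µM, with 0.2% DMSO; Timing: reaction at room temperature; Technique: AMC fluorescence, 355/460 nm; Controls: enzyme without compound as high, wells lacking enzyme as low.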
FXIa inh 1536 – human FXIa protease inhibitors, primary screen, biochemical, 1536-well | Coagulation factor XI (Homo sapiens), P03951 | purified FXIa, Boc-Glu-Ala-Arg-AMC fluorogenic substrate | inhibition, % at 5 µM | hit rate 0.14% among 220,000 | AID 798, 2007;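 active = inhibition of at least 40%; inactive = inhibition below 40%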;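 also: fluorescence of freed AMC excited at 355 nm; 0% = enzyme without compound and 100% = no enzyme blank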
FXIIa inh 1536 – human FXIIa protease inhibitors, primary screen, biochemical, 1536-well; purified FXIIa, Boc-QGR-AMC fluorogenic substrate, 2 h; inhibition, % at 5 µM; hit rate 0.3% among 220,000; AID 800, 2007; in the data active = inhibition above about 40%;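 also: 0% = enzyme with no compound and 100% = blank without enzyme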
hK5 inh – human KLK5 protease inhibitors, primary screen, biochemical, 1536-well. Kallikrein-5 (Homo sapiens), Q9Y337. recombinant hK5, fluorogenic AMC substrate cleavage. inhibition, % at 5 µM. hit rate 0.59% among 210,000;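 active = inhibition of 40% or more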;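 also: 0% = enzyme controls without compound and 100% = no-enzyme blanks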
Rce1 inh – yeast Rce1p protease inhibitors, primary screen, biochemical, fluorescence, cell-free homogeneous. yeast membranes, quenched prenylated peptide cleavage fluorescence. calls only. hit rate 0.27% among 290,000;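 active = fall in fluorescence gain of 50% or more versus controls, with final raw signal at or below 3038400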;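 also: plate controls were neutral control wells for no effect and wells lacking membranes for full effect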
Target sequence (Q03530 whole entry, looked up): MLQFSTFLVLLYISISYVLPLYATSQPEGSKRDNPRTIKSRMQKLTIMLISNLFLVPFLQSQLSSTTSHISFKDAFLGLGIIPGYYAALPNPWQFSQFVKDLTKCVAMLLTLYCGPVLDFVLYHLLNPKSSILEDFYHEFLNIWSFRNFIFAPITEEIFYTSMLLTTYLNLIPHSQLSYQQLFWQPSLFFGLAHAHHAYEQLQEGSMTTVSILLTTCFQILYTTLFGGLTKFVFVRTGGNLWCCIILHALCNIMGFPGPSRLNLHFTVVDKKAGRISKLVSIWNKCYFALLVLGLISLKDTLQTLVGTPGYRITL
Fh CTSL1 inh – Fasciola hepatica cathepsin L1 inhibitors, primary screen, counter-screen for PFM18AAP inhibitor project, biochemical, QFRET, fluorogenic peptide substrate. hit rate 0.49% among 300,000. recombinant F. hepatica cathepsin L1, Z-Leu-Arg-MCA fluorescence. AID 1906, 2009. inhibition, % at 5.96 µM;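 active = inhibition above the mean of all tested compounds plus 3 SD, set per screening campaign, cut at about 17% in these data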;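 also: 0% = plate median of test compound wells and 100% = 1 µM Z-Phe-Ala-diazomethylketone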
* = called active by the depositor; i = inactive; · = not tested or not shown; + = active, no number. Shown are actives, neighbours in structure and some others; about 1.4% of the full set was active somewhere.

SMILES | thrombin 1536 | FXIa inh 1536 | FXIIa inh 1536 | hK5 inh | Rce1 inh | Fh CTSL1 inh
O=C(Nc1ccccc1NC(=O)c1csnn1)c1csnn1 | -1.9 | -3.4 | 1.4 | 3.8 | i | 28.1*
COc1ccc(NC(=O)C2C3C=CC4(O3)C2C(=O)N(CCN2CCCCC2C)C4C(=O)NC2CCCCC2)cc1 (stereo unspecified) | · | · | · | · | · | 9.9
COc1ccc(-c2c(C)oc3c(CN4CCN(C)CC4)c(O)ccc3c2=O)cc1 | -3.5 | 4.1 | 7.4 | -13.7 | + | 4.0
O=C1c2ccccc2C(=O)N1CCC(c1ccc(F)cc1)c1ccco1 (stereo unspecified) | 6.3 | 14.9 | 13.0 | -17.9 | i | 18.0*
CC1=C(C(=O)OCCC(C)C)C(c2ccc3c(c2)OCO3)NC(=O)N1 (stereo unspecified) | · | · | · | · | i | ·
CCc1cccc(C)c1NC(=S)N(CCOC)C(C)c1ccco1 (stereo unspecified) | -5.0 | -4.3 | 6.6 | -3.7 | i | 0.0
Fc1ccc(-n2c(CN3CCCCC3)n[nH]c2=S)cc1 | -9.2 | 1.8 | 3.6 | 0.9 | i | 8.7
O=C(Nc1cccc(Cl)c1)c1cnn2cccnc12 | 24.0 | 18.8 | 19.7 | 24.0 | i | 4.4
COc1ccc(NC(=O)Cc2ccccc2F)cn1 | 49.8* | 23.2 | 13.1 | 15.1 | i | 7.7
CCOC(=O)/C(=C\c1ccc(C)cc1)NC(=O)c1ccccc1 | -5.3 | -7.5 | 5.1 | -4.1 | i | -1.5
COc1ccc(C(=O)NCCS(=O)(=O)N2CCN(Cc3ccccc3)CC2)cc1 | · | · | · | · | i | 0.1
CC1CCc2c(sc(NC(=O)COC(=O)c3ccccc3NCc3ccco3)c2C#N)C1 (stereo unspecified) | -2.4 | -4.4 | 7.2 | -4.2 | + | -0.4
Cc1ccc(/C=N\NC(=O)/C(=C\Nc2nccc(C)n2)NC(=O)c2ccccc2)cc1 | 0.1 | -0.2 | 14.2 | 4.3 | i | 21.9*
COC(=O)c1ccc(NC2CC(=O)N(c3ccccc3C)C2=O)cc1 (stereo unspecified) | 45.3* | -0.8 | 31.4 | 26.8 | i | -2.6
N#Cc1c(N2CCN(C(=O)c3ccccc3)CC2)nc(-c2ccccc2)c2c1CCCC2 | -5.9 | -24.5 | -1.2 | -0.1 | + | -0.8
O=C(O)c1ccc(N/N=C/c2ccc(-c3ccccc3Cl)o2)cc1 | -11.6 | 3.0 | 6.5 | 3.3 | + | 12.2
O=C(Nc1sc2c(c1C(=O)O)CCCC2)c1cccs1 | 9.2 | 12.8 | 10.0 | 2.3 | i | 0.4
C/C(=N\NC(=S)NC1CCCCC1)c1cccc(C(F)(F)F)c1 | -6.7 | -4.6 | 1.6 | -2.6 | i | 3.7
COc1cccc(CCc2nnc(CCC(=O)NCCC3CCCCO3)o2)c1 (stereo unspecified) | · | · | · | · | i | 0.4
CCOc1ccc(NC(=O)CCN2CCN(S(=O)(=O)c3ccc(OC)cc3)CC2)cc1 | -1.4 | -18.1 | -4.5 | -7.1 | i | 2.7
O=C(CCCN1C(=O)C2CCCCN2C1=O)N1CCN(c2ccc([N+](=O)[O-])cc2)CC1 (stereo unspecified) | -24.6 | -4.4 | 5.1 | -24.1 | i | 20.4*
Cc1ccc(S(=O)(=O)Oc2ccc(C3C4=C(CCCC4=O)N(CCC(=O)O)C4=C3C(=O)CCC4)cc2Cl)cc1 | -6.5 | -4.3 | -11.1 | -29.0 | + | -0.5
COc1cc2c(cc1OC)C(c1cccs1)CC(=O)N2 (stereo unspecified) | -4.4 | -3.4 | 1.5 | -6.0 | i | 2.3
CCOC(=O)C1CCCCN1Cc1ccc(OC)c(OC)c1 (stereo unspecified) | -2.2 | -0.4 | 11.9 | 0.5 | i | 0.0
Cc1ccc(S(=O)(=O)N2CCOCC2)cc1NC(=O)COC(=O)Cn1c(C)csc1=O | · | · | · | · | i | 3.5
CN(C)c1ccc(/C=N/NC(=O)CNC(=O)/C=C/c2ccccc2)cc1 | · | · | · | · | i | 4.9
Cc1ccc(C(C(=O)NCc2ccco2)N(C(=O)Cc2cccs2)c2cccnc2)cc1 (stereo unspecified) | -1.2 | 2.3 | 6.2 | 0.5 | i | -4.2
O=[N+]([O-])c1ccc(-c2cnc(SC(c3ccccc3)c3ccccc3)[nH]2)cc1 | -13.2 | -7.5 | 0.9 | -7.4 | + | -5.8

Bioassay records from PubChem.
